Tcruzi prolif: T. cruzi proliferation inhibition; inhibition, % at 8.34 µM; 77,000 tested, 5.9% active; T. cruzi beta-gal in NIH3T3, GalScreen luminescence, 90 h;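 active means mean inhibition above about 93%, with at least 55% of replicates each passing it, limit read from the data, passing the limit was not always enough; inconclusive means only one of those two conditions holds; inactive means neither condition holds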
IDH1 mut inh: blocks human IDH1 R132H reductase activity; diaphorase/resazurin fluorescence, 60 min; inhibition, % at 10 µM; 70,000 tested, 0.18% active; AID 624101; in the data active means inhibition above about 34%; inconclusive means no clear call, values can overlap the other calls; inactive means below about 11%;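 further: 0% = DMSO and 100% = no enzyme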
Pf Dd2 inh: blocks growth of Plasmodium falciparum Dd2 parasites; 94,000 tested, 2.3% active; AID 1159554; activity change, % at 10 µM; P. falciparum Dd2 growth, SYBR Green, 72 h; active compounds read low; in the data active means activity change below about -80%; inconclusive means no clear call, values can overlap the other calls
GASC1 inh: blocks human GASC-1 (KDM4C) demethylase activity; Q9H3R0; GST-KDM4C 2-372, H3K9me3 peptide, LANCE TR-FRET; inhibition, % at 12.5 µM; 96,000 tested, 0.15% active;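 active means mean replicate inhibition above about 25%, with at least 55% of replicates also reaching it, limit read from the data, passing the limit was not always enough; inconclusive means only one of those two conditions met; inactive means neither condition met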
Target sequence (Q9H3R0 2-372 limits assumed): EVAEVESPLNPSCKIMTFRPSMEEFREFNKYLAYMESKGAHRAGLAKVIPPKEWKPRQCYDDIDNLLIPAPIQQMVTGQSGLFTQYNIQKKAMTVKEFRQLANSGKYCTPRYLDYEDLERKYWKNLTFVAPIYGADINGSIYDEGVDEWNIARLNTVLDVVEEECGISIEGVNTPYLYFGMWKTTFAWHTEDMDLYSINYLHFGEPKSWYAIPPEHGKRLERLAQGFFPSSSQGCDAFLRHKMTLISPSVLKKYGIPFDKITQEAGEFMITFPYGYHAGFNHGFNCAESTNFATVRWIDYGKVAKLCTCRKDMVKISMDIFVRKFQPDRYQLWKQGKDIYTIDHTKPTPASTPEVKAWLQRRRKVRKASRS
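Material: N-terminal GST-fused human GASC-1 (KDM4C) fragment, residues 2-372. Input: 10 nM enzyme. Incubation: enzyme reaction 30 min, then detection 60 min, both room temperature. Doses: one test concentration per compound. Read-out basis: inhibition from TR-FRET ratio decrease. Detection: LANCE TR-FRET, excitation 340 nm, emissions 618 and 671 nm.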
* = called active by the depositor. A selection: hits, their analogues and other compounds. The true share with any hit is near 5.8%.

Screening O=C(O)C[C@@H]1C[C@@H]2c3cc(NS(=O)(=O)c4ccccc4)ccc3O[C@@H]2[C@H](CO)O1 returned Pf Dd2 inh -93.5* and GASC1 inh 0.9.
COc1cccc(NC(=O)CC2OCCN(Cc3ccccc3)C2=O)c1 (stereo unspecified) was read as IDH1 mut inh 0.3.
`COc1ccc2c3c([nH]c2c1)[C@H](CO)N(Cc1ccccc1)CC31CN(C(C)=O)C1` gave Pf Dd2 inh -72.6 and GASC1 inh 0.4.
Screening C[C@@H]1CCCCO[C@@H](CN(C)S(=O)(=O)c2ccc(Cl)cc2)[C@@H](C)CN([C@H](C)CO)C(=O)c2cc(NC(=O)Cc3ccccc3)ccc2O1 returned Tcruzi prolif 45.1, IDH1 mut inh 1.1, Pf Dd2 inh -82.9* and GASC1 inh 9.7.
Cc1cc(C(=O)Nc2cccc3c2O[C@@H](CN(C)Cc2ccc(C(=O)Nc4ccccc4N)cc2)[C@H](C)CN([C@H](C)CO)C3=O)n(C)n1 was read as Tcruzi prolif 98.1, IDH1 mut inh 0.0, Pf Dd2 inh -92.4* and GASC1 inh 15.6.
For COc1cccc(C(=O)Nc2ccc3c(c2)C(=O)N(C)C[C@H](OC)[C@H](C)CN(CCc2ccccc2)[C@@H](C)CO3)c1 the results were Tcruzi prolif inconclusive, IDH1 mut inh -0.1, Pf Dd2 inh -58.3 and GASC1 inh 1.5.
`C[C@@H]1CN([C@@H](C)CO)C(=O)c2c(c3ccccc3n2C)-c2ccccc2CO[C@@H]1CN(C)S(C)(=O)=O` gave Tcruzi prolif 39.9, IDH1 mut inh 0.8, Pf Dd2 inh -19.2 and GASC1 inh -0.2.
Screening O=C(NO)c1cccc(C(=O)N/N=C/c2ccccc2[N+](=O)[O-])c1 returned IDH1 mut inh -0.6.
CO[C@@H]1CN(C)C(=O)c2cc(NC(=O)c3cc(C)on3)ccc2OC[C@@H](C)N(S(=O)(=O)c2cccc(C)c2)C[C@H]1C was read as Tcruzi prolif 68.2, IDH1 mut inh -0.6, Pf Dd2 inh -50.0 and GASC1 inh -0.5.
`O=C(NO)c1cccc(C(=O)N/N=C/c2ccc(Oc3ccccc3)cc2)c1` gave IDH1 mut inh -0.1.
`O=C(Nc1cccc(F)c1)N1CCCCN2[C@H](CO)[C@H](c3ccc(C#Cc4cccnc4)cc3)[C@@H]2C1` gave Tcruzi prolif 41.2, Pf Dd2 inh -71.5 and GASC1 inh -1.9.
`C[C@@H]1CN([C@H](C)CO)S(=O)(=O)c2ccc(-c3ccncc3)cc2O[C@H]1CN(C)Cc1ccc(Oc2ccccc2)cc1` gave Tcruzi prolif 52.6, IDH1 mut inh 0.5, Pf Dd2 inh -87.4* and GASC1 inh 3.4.
C[C@H](CO)N1C[C@H](C)[C@@H](CN(C)Cc2ccncc2)Oc2c(NC(=O)c3nc4ccccc4s3)cccc2C1=O was read as IDH1 mut inh 35.4*, Pf Dd2 inh -54.9 and GASC1 inh -3.2.
For C[C@@H]1CC[C@]2(C(=O)O)CC[C@]3(C(=O)O)C(=CCC4[C@@]5(C)CC[C@H](O[C@@H]6O[C@H](C)[C@H](O)[C@H](O)[C@H]6O)C(C)(C)C5CC[C@]43C)C2[C@H]1C (stereo partly specified) the results were IDH1 mut inh -0.4.
`C[C@@H]1CN([C@@H](C)CO)C(=O)c2cc(NC(=O)Nc3ccccc3)ccc2O[C@@H](C)CCCCO[C@@H]1CN(C)C(=O)C1CCCCC1` gave Tcruzi prolif 35.1, IDH1 mut inh 2.2, Pf Dd2 inh -83.5* and GASC1 inh 0.0.
C[C@H]1CN([C@@H](C)CO)C(=O)c2c(c3ccccc3n2C)-c2ccccc2CO[C@H]1CN(C)S(=O)(=O)c1ccc(C(F)(F)F)cc1 was read as Pf Dd2 inh -91.1* and GASC1 inh -1.1.
Screening CS(=O)(=O)N(CC(=O)NC1CCCC1)c1ccc(Cl)cc1 returned IDH1 mut inh 0.6.
For COc1ccc2c3c(n(C)c2c1)[C@H](CO)NCC31CCN(CC2CCCC2)CC1 the results were Pf Dd2 inh -86.2* and GASC1 inh 1.6.
CC(C)NC(=O)Nc1cccc2c1O[C@H](CN(C)Cc1ccc(C(=O)Nc3ccccc3N)cc1)[C@H](C)CN([C@@H](C)CO)C2=O was read as IDH1 mut inh 3.9, Pf Dd2 inh -83.8* and GASC1 inh -1.3.
Screening O=C(C1CCCC1)N1CC(=O)N2[C@@H](CO)[C@H](c3ccc(C#CCc4ccccc4)cc3)[C@@H]2C1 returned Pf Dd2 inh -92.9* and GASC1 inh 1.0.
Screening O=[N+]([O-])c1ccccc1NCCNS(=O)(=O)c1ccc(Br)cc1 returned IDH1 mut inh 0.0.
`COc1ccccc1CNC(=O)C[C@@H]1C[C@H]2c3cc(NC(=O)Nc4ccc(C(F)(F)F)cc4)ccc3O[C@H]2[C@H](CO)O1` gave Tcruzi prolif 87.5, IDH1 mut inh -0.1, Pf Dd2 inh -53.4 and GASC1 inh -1.2.
Screening C[C@@H]1CN([C@H](C)CO)S(=O)(=O)c2ccc(C#Cc3ccncc3)cc2O[C@@H]1CN(C)C(=O)Nc1ccc2c(c1)OCO2 returned Tcruzi prolif 25.0, Pf Dd2 inh -52.2 and GASC1 inh 3.9.
For O=C1Oc2cc(O)cc(O)c2[C@@H](c2ccc(O)cc2)[C@H]1[C@H]1C(=O)Oc2cc(O)cc(O)c2[C@H]1c1ccc(O)cc1 the results were IDH1 mut inh 51.6*.
`O=C(CSc1nc(O)cc(=O)n1-c1ccccc1)Nc1cccc2ccccc12` gave IDH1 mut inh -0.4.
Cc1ccc(S(=O)(=O)N(C)C[C@H]2OCc3ccccc3-c3c(n(C)c4ccccc34)C(=O)N([C@H](C)CO)C[C@@H]2C)cc1 was read as Tcruzi prolif 76.6, Pf Dd2 inh -87.6* and GASC1 inh -4.5.
C[C@@H]1CCCCO[C@H](CN(C)C(=O)Nc2ccc3c(c2)OCO3)[C@H](C)CN([C@H](C)CO)C(=O)c2cc(NC(=O)NC3CCCCC3)ccc2O1 was read as Tcruzi prolif 62.9, Pf Dd2 inh -82.0* and GASC1 inh -0.3.
`COc1ccc2c3c(n(C)c2c1)[C@@H](CO)N(C(=O)C1CCCC1)CC31CN(C(=O)Nc2cccc(F)c2)C1` gave Pf Dd2 inh -88.2* and GASC1 inh -2.1.
C[C@@H]1CCCCO[C@H](CN(C)C(=O)NC2CCCCC2)[C@H](C)CN([C@H](C)CO)C(=O)c2cc(NS(=O)(=O)c3cccs3)ccc2O1 was read as Tcruzi prolif 26.0, Pf Dd2 inh -81.8* and GASC1 inh -0.1.
Screening C[C@@H]1CN([C@H](C)CO)C(=O)c2cc(C#CCN(C)C)cnc2O[C@H]1CN(C)Cc1cccc(F)c1 returned Tcruzi prolif -31.4, IDH1 mut inh -1.3, Pf Dd2 inh 7.5 and GASC1 inh 2.6.
For C[C@@H]1CN([C@@H](C)CO)C(=O)c2cc(NC(=O)Nc3ccccc3)ccc2O[C@@H](C)CCCCO[C@H]1CN(C)S(=O)(=O)c1ccc(Cl)cc1 the results were Tcruzi prolif 33.9, IDH1 mut inh 0.3, Pf Dd2 inh -82.9* and GASC1 inh -0.5.
Screening C[C@H](CO)N1C[C@H](C)[C@@H](CN(C)Cc2ccc(Oc3ccccc3)cc2)OCc2ccccc2-c2c(n(C)c3ccccc23)C1=O returned Pf Dd2 inh -90.8* and GASC1 inh 0.4.
COc1ccc(C#Cc2ccc3c(c2)O[C@@H](CN(C)S(=O)(=O)c2ccccc2F)[C@@H](C)CN([C@H](C)CO)S3(=O)=O)cc1 was read as IDH1 mut inh -0.1, Pf Dd2 inh -88.3* and GASC1 inh -2.9.
For COc1ccc2c3c(n(C)c2c1)[C@@H](CO)N(C(=O)c1ccc(F)cc1)CC31CCN(C(=O)Nc2ccc(F)cc2)CC1 the results were Pf Dd2 inh -86.7* and GASC1 inh 0.0.
